Laboratory results taken from article PMC8897028 (Acta Pharmaceutica Sinica. B, 2021).
Numbering of substitutions follows the chain as printed.

Columns and labels:
[1] = test system: HEK293 cells expressing hTRPV3; test: cell death assay; type: cell-based, human; details: 12 h, n = 4
Outline: (§1)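 HEK293 cells 12 h after hTRPV3 transfection, or HaCaT cells, were seeded in six-well plates, randomly split into 6 groups, and treated 12 h in culture medium. Cells were detached with 0.25% trypsin (HEK293 1 min; HaCaT 7 min), centrifuged, and stained 30 min in PBS with Hoechst and PI. Five random fields per group were imaged. Death ratio = PI-labelled over Hoechst-labelled nuclei, averaged over five images; n = 4.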

HaCaT cells [2] = test: cell death assay; type: cell-based, human; details: IAB added with carvacrol 300 μmol/L; 12 h
Outline: as §1

[3] = test system: HEK293 cells expressing hTRPV3; test: cell proliferation MTT assay, HEK293 cells transfected with hTRPV3; type: cell-based, human; details: IAB at 10 and 100 μmol/L with carvacrol 300 μmol/L, 24 h
Outline: (§2)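 hTRPV3-transfected HEK293 or HaCaT cells were plated at 5 × 10^3 per well for 24 h, then exposed 24 h to TRPV3 activator and/or inhibitor in culture medium. MTT (5 mg/mL solution) was added for 4 h. Medium was removed, formazan dissolved in DMSO, and absorbance read at 490 nm.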

HaCaT cells [4] = test: cell proliferation MTT assay, HaCaT cells; type: cell-based, human; details: IAB at 10 and 100 μmol/L with carvacrol 300 μmol/L, 24 h
Outline: as §2

mTRPV3 V662A = biological target: T1, mTRPV3 V662A (Mus musculus, UniProt Q8K424, V662A); test: whole-cell patch-clamp of mTRPV3 V662A mutant in HEK293 cells; type: cell-based; details: compound 50 μmol/L; 2-APB; compared with WT mTRPV3
T1 sequence (Q8K424 1-791 V662A): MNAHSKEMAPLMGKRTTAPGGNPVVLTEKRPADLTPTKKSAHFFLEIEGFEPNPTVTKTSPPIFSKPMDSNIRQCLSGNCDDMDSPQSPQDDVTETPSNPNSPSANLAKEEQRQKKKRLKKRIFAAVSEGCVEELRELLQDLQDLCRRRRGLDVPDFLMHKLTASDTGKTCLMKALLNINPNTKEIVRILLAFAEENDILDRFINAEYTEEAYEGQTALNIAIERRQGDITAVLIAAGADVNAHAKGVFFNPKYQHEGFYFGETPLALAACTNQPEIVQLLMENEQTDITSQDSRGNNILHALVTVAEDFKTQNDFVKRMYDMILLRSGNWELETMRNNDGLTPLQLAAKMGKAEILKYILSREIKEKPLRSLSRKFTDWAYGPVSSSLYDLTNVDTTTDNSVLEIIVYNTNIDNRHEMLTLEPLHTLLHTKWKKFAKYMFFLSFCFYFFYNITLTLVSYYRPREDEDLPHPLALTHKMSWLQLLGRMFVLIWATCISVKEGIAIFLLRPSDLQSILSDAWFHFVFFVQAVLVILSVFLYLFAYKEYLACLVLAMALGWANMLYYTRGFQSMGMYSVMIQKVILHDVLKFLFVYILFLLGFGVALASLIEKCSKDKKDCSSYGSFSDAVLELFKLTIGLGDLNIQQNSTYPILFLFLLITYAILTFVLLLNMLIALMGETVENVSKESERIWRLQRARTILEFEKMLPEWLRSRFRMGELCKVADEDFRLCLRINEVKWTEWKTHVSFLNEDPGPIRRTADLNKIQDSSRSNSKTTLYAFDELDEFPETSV
Outline: (§3)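 Mouse Trpv3 point mutants were made by site-directed mutagenesis, sequence-verified, and transiently expressed in HEK293 cells alongside wild-type mTRPV3. Whole-cell ramp recordings (−100 to +100 mV, 500 ms, holding 0 mV) were made at 22–24 °C. Currents were activated by 2-APB, and inhibition by 50 μmol/L test compound in the presence of 2-APB was compared with wild type; n = 3–8.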

mTRPV3 T665A = biological target: T2, mTRPV3 T665A (Mus musculus, UniProt Q8K424, T665A); test: whole-cell patch-clamp of mTRPV3 T665A mutant in HEK293 cells; type: cell-based; details: compound 50 μmol/L; 2-APB; compared with WT mTRPV3
T2 sequence (Q8K424 1-791 T665A): T1 sequence (Q8K424 1-791 V662A) with A662V, T665A
Outline: as §3

Row | SMILES | cell death ratio ([1]; IAB 10 μmol/L with carvacrol 300 μmol/L) [%] | cell death ratio ([1]; IAB 100 μmol/L with carvacrol 300 μmol/L) [%] | HaCaT cell death (HaCaT cells [2]) | reversal of overactive TRPV3-induced inhibition of cell proliferation [3] | reversal of overactive TRPV3-induced inhibition of cell proliferation (HaCaT cells [4]) | effect of mutation on compound-induced inhibition of mTRPV3 currents (mTRPV3 V662A) | effect of mutation on compound-induced inhibition of mTRPV3 currents (mTRPV3 T665A)
1 | O=C(/C=C/c1ccc(O)c(O)c1)O[C@@H]1[C@H](O)C[C@@](O)(C(=O)O)C[C@H]1OC(=O)/C=C/c1ccc(O)c(O)c1 [IAB, isochlorogenic acid B] | 11.7 ± 0.9 | 9.9 ± 1.2 | dose-dependent reduction of HaCaT cell death | significantly reversed | significantly reversed | no obvious effect | no obvious effect
2 | O=C(/C=C/c1ccc(O)c(O)c1)O[C@@H]1C[C@](O)(C(=O)O)C[C@@H](OC(=O)/C=C/c2ccc(O)c(O)c2)[C@H]1O [IAA, isochlorogenic acid A] |  |  |  |  |  | no obvious effect | no obvious effect
